Measurements published in ChEMBL document CHEMBL1671780, “Analogues of σ receptor ligand 1-cyclohexyl-4-[3-(5-methoxy-1,2,3,4-tetrahydronaphthalen-1-yl)propyl]piperazine (PB28) with added polar functionality and reduced lipophilicity for potential use as positron emission tomography radiotracers” (J Med Chem, 2011).

Columns and labels:
[1] = Displacement of [3H]DTG from sigma 2 receptor in Wistar Hannover rat liver membrane in presence of (+)-pentazocine; format: cell membranes
[2] = biological target: Sigma non-opioid intracellular receptor 1 (Cavia porcellus, UniProt Q60492); assay: Displacement of [3H]-(+)-pentazocine from sigma 1 receptor in Dunkin guinea pig brain membrane without cerebellum; format: cell membranes
Chain of Sigma non-opioid intracellular receptor 1 (Q60492 whole entry): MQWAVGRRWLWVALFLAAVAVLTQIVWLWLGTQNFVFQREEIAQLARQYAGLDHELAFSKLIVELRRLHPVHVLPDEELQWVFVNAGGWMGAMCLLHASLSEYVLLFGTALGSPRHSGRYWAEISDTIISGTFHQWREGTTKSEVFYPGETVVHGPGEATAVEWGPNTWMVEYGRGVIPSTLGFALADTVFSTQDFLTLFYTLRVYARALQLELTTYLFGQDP

[3] = Inhibition of P-gp in MDCK-MDR1 cells by calcein-AM assay; format: cell-based, Canis lupus familiaris
How it was run: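 MDCK-MDR1 cells overexpressing P-gp, grown in high-glucose DMEM with 10% FBS, were seeded at 50 000 cells/well and left overnight to reach confluence. Compound preincubated 30 min at 37 °C, then calcein-AM (2.5 μM final) added for a further 30 min. Cells washed with ice-cold PBS and fluorescence read at ex 485/em 535 nm relative to untreated cells. EC50 fitted from % fluorescence increase versus log dose.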

SK-N-SH [4] = assay: Antiproliferative activity against human SK-N-SH cells at 100 uM after 48 hts by MTT assay; format: functional
[5] = Lipophilicity, log P of the compound; format: physicochemical; details: octanol/water
SK-N-SH [6] = assay: Antiproliferative activity against human SK-N-SH cells after 48 hts by MTT assay; format: functional, cell-based
How it was run: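 SK-N-SH neuroblastoma cells grown in RPMI 1640 with 10% FBS, glutamine, pyruvate and nonessential amino acids at 37 °C, 5% CO2. Seeded at 30 000 cells/well, then exposed next day to drug (0.1 μM-100 μM; solvent controls included). MTT 0.5 mg/mL added for 3 h at 37 °C after 48 h exposure, formazan dissolved in DMSO, absorbance read at 570 and 630 nm. EC50 from nonlinear curve fitting; means of ≥2 experiments.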

[7] = Octanol-aqueous phases partition coefficient, log D of the compound at pH 7.4; format: physicochemical; details: octanol/aqueous phase
[8] = biological target: Sigma non-opioid intracellular receptor 1 (Cavia porcellus) (UniProt Q60492); assay: Displacement of [3H]-(+)-pentazocine from sigma 1 receptor in Dunkin guinea pig brain membrane without cerebellum at 10^-12M; format: cell membranes
Chain of Sigma non-opioid intracellular receptor 1 (Cavia porcellus) (Q60492 whole entry): as above
How it was run: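 σ1 binding with (+)-[3H]-pentazocine on guinea pig brain membranes lacking cerebellum; percent inhibition of specific binding recorded at a single 10-12 M test concentration. Means of ≥3 separate experiments.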

Row | Structure (SMILES) | Ki [1] [nM] | Ki [2] [nM] | EC50 [3] [nM] | inhibition at 100 µM (SK-N-SH [4]) [%] | logP [5] | EC50 (SK-N-SH [6]) [nM] | logD [7] | inhibition [8] [%]
1 | COc1cccc2c1CCC[C@@H]2OCCN1CCN(C2CCCCC2)CC1 | 4.71 | 3.24 | 1700 | 93 |  |  |  | 
2 | COc1cccc2c1CCC[C@@H]2NCCN1CCN(C2CCCCC2)CC1 | 8.52 | 23.3 | 3200 | 33 |  |  |  | 
3 | COc1cccc2c(NCCN3CCN(C4CCCCC4)CC3)cccc12 | 18.5 | 5.44 | 3600 |  | 4.08 | 44000 | 2.88 | 
4 | COc1cccc2c1CCC[C@H]2NC(=O)CN1CCN(C2CCCCC2)CC1 | 10.1 | 20.4 | 6600 | 100 |  |  |  | 
5 | COc1cccc2c(OCCN3CCN(C4CCCCC4)CC3)cccc12 | 2.4 |  | 3400 |  | 3.94 | 41600 | 2.88 | 65
6 | COc1cccc2c1CCCC2NCCN1CCN(C2CCCCC2)CC1 (racemic) | 8.49 | 23.9 | 10000 | 48 | 3.05 |  | 0.89 | 
7 | COc1cccc2c1CCC[C@H]2CCCN1CCN(C2CCCCC2)CC1 | 1.18 |  | 3800 |  |  | 9370 |  | 
8 | COc1cccc2c1CCCC2N(C)CCN1CCN(C2CCCCC2)CC1 (racemic) | 15.3 | 4.17 | 8800 | 82 | 4.83 |  | 1.83 | 
9 | COc1cccc2c1CCCC2OCCN1CCN(C2CCCCC2)CC1 (racemic) | 9.03 | 3.9 | 2400 | 72 |  |  |  | 
10 | COc1cccc2c1CCC[C@@H]2NC(=O)CN1CCN(C2CCCCC2)CC1 | 5.92 | 94.6 | 8100 | 100 |  |  |  | 
11 | COc1cccc2c1CCC[C@H]2OCCN1CCN(C2CCCCC2)CC1 | 11.1 | 2.17 | 5300 | 91 |  |  |  | 
12 | COc1cccc2c1OCCC2CCCN1CCN(C2CCCCC2)CC1 (racemic) | 9.72 | 12.5 | 5200 | 100 |  |  |  | 
13 | COc1cccc2c1CCC[C@@H]2CCCN1CCN(C2CCCCC2)CC1 | 0.49 |  | 4400 |  |  | 9070 |  | 
14 | COc1cccc2c1CCCC2NC(=O)CN1CCN(C2CCCCC2)CC1 (racemic) | 13.3 | 12.6 | 8800 | 68 | 3.69 |  | 2.38 | 
15 | COc1cccc2c1CCC[C@H]2NCCN1CCN(C2CCCCC2)CC1 | 14.4 | 13.6 | 9800 | 31 |  |  |  | 
16 | COc1cccc2c1CCCC2CCCN1CCN(C2CCCCC2)CC1 (racemic) | 0.68 |  | 3000 |  | 5.08 | 9040 | 3.99 | 
17 | COc1cccc2c(NC(=O)CN3CCN(C4CCCCC4)CC3)cccc12 | 23.2 | 42.6 | 9100 | 75 | 3.44 |  | 2.18 | 
